# Screening results: PubChem, several laboratories
# Only some compounds are listed: those with a hit (about 1.6% of all), similar ones and a draw of the others.
# EBV gp42 block: blocks Epstein-Barr virus glycoprotein 42 binding; inhibition, % (tested at 21.74 µM); Q1HVG2; 220,000 compounds, 0.42% hits; Fluorescence polarization binding assay, mP read-out
# PKD1 kinase inh: blocks activity of human protein kinase D1; Q15139; inhibition, % (concentration not given with the values); PKD1 kinase fluorescence polarization assay; AID 797; 200,000 compounds, 0.056% hits
# eIF4E-4G inh: inhibitors of eIF4E and eIF4G interaction in translation initiation; inhibition, % at 21.7 µM; AID 782; 220,000 compounds, 0.37% hits; TR-FRET eIF4E-eIF4GI(517-606) binding, 2 h; P63073+Q04637;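 active = inhibition above about 30%, limit read from the data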;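 note: 0% = full FRET control wells and 100% = background wells lacking eIF4GI fragment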
# RBBP9 inhibitor: blocks human serine hydrolase RBBP9; recombinant RBBP9, FP-Rh probe fluorescence polarization; inhibition, % at 7.94 µM; AID 1515; O75884; 220,000 compounds, 0.2% hits;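 active = inhibition above the campaign mean of all tested compounds plus 3 SD, cut at about 14% in these data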;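 note: plate controls were DMSO wells with RBBP9 for no effect and wells lacking RBBP9 protein for full effect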
# Target sequence (O75884 whole entry, looked up): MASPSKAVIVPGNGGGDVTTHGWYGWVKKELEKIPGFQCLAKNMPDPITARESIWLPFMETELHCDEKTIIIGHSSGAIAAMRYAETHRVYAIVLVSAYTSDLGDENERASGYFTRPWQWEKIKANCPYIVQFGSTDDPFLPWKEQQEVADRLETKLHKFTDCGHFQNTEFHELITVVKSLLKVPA
#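 Measured by – fluorescence polarization · Test system – RBBP9 protein · Input – 2.5 µM RBBP9 dispensing solution, before mixing · Measure – percent inhibition from mP, scaled between DMSO and no-protein wells · Benchmarks – DMSO-treated enzyme wells and wells lacking RBBP9 · Times – preincubation 30 min plus labeling 45 min at 25 °C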
# 14-3-3 Bad PPI: disrupts binding of bovine 14-3-3 zeta to phospho-Bad peptide. 220,000 compounds, 0.71% hits. TR-FRET 14-3-3zeta/Dy647-pBad peptide displacement, 1 h. inhibition, % at 21.7 µM;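 active = inhibition above about 70%, limit read from the data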;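 note: 0% = full 14-3-3 plus peptide FRET controls and 100% = background without 14-3-3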
# Target sequence (P63103 whole entry, looked up): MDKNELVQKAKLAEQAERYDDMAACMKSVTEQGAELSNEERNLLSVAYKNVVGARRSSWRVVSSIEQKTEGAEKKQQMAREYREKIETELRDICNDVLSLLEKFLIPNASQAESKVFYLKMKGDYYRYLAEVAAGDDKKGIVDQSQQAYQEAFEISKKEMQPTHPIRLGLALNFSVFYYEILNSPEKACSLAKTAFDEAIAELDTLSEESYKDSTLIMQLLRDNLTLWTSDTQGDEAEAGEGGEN
# RBBP9 confirm: human RBBP9 inhibition, confirmation; shares compounds with RBBP9 inhibitor; recombinant RBBP9, FP-Rh probe fluorescence polarization; inhibition, % at 7.94 µM; 410 compounds, 36% hits; AID 1537;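 active = inhibition above the hit cutoff derived for the primary screen, cut at about 15% in these data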;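 note: 0% = RBBP9 with DMSO and 100% = wells lacking RBBP9 protein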
# Numbers without * were called inactive; nt = no result shown. Cut-off read from the data, not from the text of the source, unless noted: active = inhibition above about 50%; inactive = the rest.
SMILES,EBV gp42 block,PKD1 kinase inh,eIF4E-4G inh,RBBP9 inhibitor,14-3-3 Bad PPI,RBBP9 confirm
CC1CC(C)CN(c2ccc(C(=O)NCc3ccc4c(c3)OCO4)cc2[N+](=O)[O-])C1 (stereo unspecified),-1.3,-0.3,5.2,-9.2,-0.9,nt
CN1CCCc2cc(C=O)ccc21,-5.9,7.7,3.1,-5.0,-5.8,nt
CCCCCCn1c(SCC(=O)Nc2cc(C)on2)nc2ccccc2c1=O,-17.1,0.1,-20.0,-2.4,-8.7,nt
CCOC(=O)C(CCCCCOc1ccc([N+](=O)[O-])cc1)C(=O)OCC,-9.7,7.2,3.1,17.7*,-4.7,5.9
COc1cc(/C=N/Nc2ccc(C(F)(F)F)cn2)cc(OC)c1O,-8.7,4.9,3.2,17.1*,-6.5,15.3*
Cc1ccccc1C(=O)OC(C)CN1CCN(C)CC1 (stereo unspecified),-10.1,-4.2,-0.6,8.9,-3.0,nt
COc1cc(-n2nnnc2SCC(=O)N2CCN(c3ccc(F)cc3)CC2)c(OC)cc1Cl,-16.8,-3.2,-0.6,15.7*,8.4,4.6
CCCCN(CCCC)C(=O)C1(P(=O)(c2ccccc2)c2ccccc2)CCC1,-24.4,nt,-0.5,-5.4,-7.0,nt
CC1=CC(=NOC(=O)/C=C/c2ccccc2)C=C(C)C1=O,-9.8,0.8,-2.1,16.8*,2.5,78.8*
Cc1cccc(N2CCN(C(=O)c3cc(S(=O)(=O)N(C)C)ccc3N3CCCC3)CC2)c1C,-17.3,-5.1,7.4,14.5*,-9.3,2.0
COc1ccc(C2c3c(oc4ccc(Cl)cc4c3=O)C(=O)N2CCN2CCOCC2)cc1 (stereo unspecified),-18.9,nt,1.5,-3.3,-1.1,nt
CC1CN(Cc2c(O)ccc3c2oc(=O)c2ccccc23)CC(C)O1 (stereo unspecified),-8.9,nt,4.3,19.0*,83.2*,63.3*
Oc1ccc(Nc2nc(-c3ccc(O)cc3)cs2)cc1,-10.1,-2.4,-1.1,18.1*,0.5,14.3*
Cc1cc2nnc(SCC(=O)NCC3CCCO3)n2c2ccccc12 (stereo unspecified),6.4,0.1,1.0,0.0,-6.0,nt
COc1ccc(OC(C)C(=O)N2CCCc3ccccc32)cc1 (stereo unspecified),-14.4,0.4,2.4,16.9*,-2.0,4.9
Oc1ccc(/C=N/Nc2ccnc3cc(Cl)ccc23)cc1O,9.5,nt,-15.0,25.5*,44.7,96.7*
N#Cc1ccc(-c2ccccc2)nc1SCC(=O)c1cc2ccccc2oc1=O,-16.3,-3.4,-26.6,30.3*,20.2,-57.4
Cc1ccc(NS(=O)(=O)c2cc(NC(=O)C(C)Oc3ccccc3)ccc2C)c(C)c1 (stereo unspecified),-7.9,0.5,-1.6,-10.7,-6.1,nt
NS(=O)(=O)c1ccc(Nc2nc(-c3ccc(O)cc3)cs2)cc1,0.3,-6.7,5.6,-1.1,12.6,nt
N#CC(Cc1ccc(OC(F)F)cc1)c1nc2ccccc2[nH]1 (stereo unspecified),-3.9,3.0,0.9,-4.7,3.5,nt
CCCCOP(=O)(OCCCC)C1(NS(=O)(=O)c2ccccc2)C=CC(=O)c2ccccc21 (stereo unspecified),-4.6,-4.5,7.4,24.5*,4.5,16.0*
COc1ccc(Cl)cc1NC(=O)COC(=O)c1cc(NS(=O)(=O)c2cccs2)ccc1O,0.9,3.9,21.3,-8.6,-8.9,nt
CCC/C(=N\NC(=O)c1csc(C)c1C)c1cccs1,-14.4,-12.0,-3.0,16.2*,-3.7,11.7
Clc1ccccc1C1=CC(c2ccco2)n2ncnc2N1 (stereo unspecified),12.8,nt,-2.7,-13.8,-2.5,nt
Cc1[nH]c2ccccc2c1/C=N/NC(=O)c1cc(-c2ccccc2)n[nH]1,-17.5,nt,3.7,19.3*,9.1,25.2*
Cc1cc(C)n2nc(SCCOc3ccccc3F)nc2n1,-8.6,0.2,-1.7,0.7,-3.0,nt
CC(=O)Nc1c(F)cc(Br)cc1F,-7.0,nt,-6.0,16.4*,-2.6,9.1
CCn1c(CSc2nnc(-c3ccncc3)n2C)nc2cc(C(=O)O)ccc21,4.1,nt,-5.6,17.3*,2.2,21.5*
COC(=O)CCn1nc(-c2ccc(C)cc2)c2ccccc2c1=O,-7.6,-2.2,0.1,-7.2,-14.9,nt
C/C=C/CSc1nc2c(c(=O)[nH]c(=O)n2C)n1C(C)C,-6.0,5.3,5.4,14.7*,0.5,3.6
